Results from different studies.
Lines come from different studies, so protocols differ.
EGFR L861Q: Epidermal growth factor receptor (EGFR, Homo sapiens, UniProt P00533, L861Q)
EGFR T790M: Epidermal growth factor receptor (EGFR, Homo sapiens, UniProt P00533, T790M)
EGFR del747-752/P753S: Epidermal growth factor receptor (EGFR, Homo sapiens, UniProt P00533, del747-752/P753S)
EGFR: Epidermal growth factor receptor (EGFR, Homo sapiens, UniProt P00533)
EGFR G719C: Epidermal growth factor receptor (EGFR, Homo sapiens, UniProt P00533, G719C)
EGFR del747-750/T751S: Epidermal growth factor receptor (EGFR, Homo sapiens, UniProt P00533, del747-750/T751S)
EGFR G719S: Epidermal growth factor receptor (EGFR, Homo sapiens, UniProt P00533, G719S)
EGFR L858R: Epidermal growth factor receptor (EGFR, Homo sapiens, UniProt P00533, L858R)

O=C(NCCCN1CCOCC1)c1ccc(Nc2nccc(-c3cc4ccccc4s3)n2)cc1 — remaining binding (Epidermal growth factor receptor (EGFR, Homo sapiens, UniProt P00533, del746-750); binding, competition with immobilised ligand; 1 µM): 100%
C[C@H]1CCN(c2nccc(-c3cnn4ncccc34)n2)C1 — remaining binding (EGFR L861Q; binding; 1 µM): 81%
CCN1CCN(Cc2ccc(C(=O)Nc3ccc(C)c(Oc4ccc5c(c4)CC(=O)N5)c3)cc2C(F)(F)F)CC1 — remaining binding (EGFR T790M; binding, competition with immobilised ligand; 1 µM): 83%
COc1cnc(Nc2cccc(S(N)(=O)=O)c2)nc1N1CCN(c2ccccc2)CC1 — remaining binding (EGFR L861Q; binding, competition with immobilised ligand; 1 µM): 100%
Nc1ncc2c(n1)-c1c([nH]c3ccc(C#CC4CC4)cc13)CCCC2 — remaining binding (EGFR T790M; binding, competition with immobilised ligand; 1 µM): 86%
Cc1cnc(Nc2ccc(C(=O)N3CCC(N4CCCC4)CC3)cc2)nc1-c1cc2ccccc2s1 — remaining binding (EGFR del747-752/P753S; binding, competition with immobilised ligand; 1 µM): 100%
F[C@@H]1CCN(c2nccc(-c3cnn4ncccc34)n2)C1 — remaining binding (EGFR; binding; 1 µM): 91%
COc1ncc2cc3ccccc3nc2c1C#N — remaining binding (EGFR L861Q; cell-free assay, competition with immobilised ligand; 5 µM): 100%
CC(=O)C1=C(C)N(c2cccc(C(F)(F)F)c2)C(=O)N[C@@H]1c1ccc(C#N)nc1 — remaining binding (EGFR G719C; cell-free assay, competition with immobilised ligand; 1 µM): 100%
CN1CCN(c2ccc(Nc3nccc(-c4ccccc4)n3)cc2C(F)(F)F)CC1 — remaining binding (EGFR T790M; binding; 10 µM): 77%
O=C(O)[C@H]1[C@H](Cn2nnc3ccccc3c2=O)CC[C@@H]1C(=O)c1ccc(OCCC2CCOCC2)cc1 — remaining binding (EGFR del747-750/T751S; cell-free assay, competition with immobilised ligand; 1 µM): 65%
CN(C)c1ncc(F)c(-c2cnn3ncccc23)n1 — remaining binding (Epidermal growth factor receptor (EGFR, Homo sapiens, UniProt P00533, del752-759); binding; 1 µM): 100%
CN1CCN(c2ccc(Nc3nccc(-c4cccc([N+](=O)[O-])c4)n3)cc2C(F)(F)F)CC1 — remaining binding (EGFR G719S; binding; 10 µM): 98%
CS(=O)(=O)N1CCCC(NC(=O)[C@H](CCC2CCCCC2)NC(=O)c2ccc(CNc3ncnc4c3nnn4-c3ccccc3)cc2)C1 (some centres unmarked) — remaining binding (EGFR del747-752/P753S; cell-free assay, competition with immobilised ligand; 0.1 µM): 66%
N[C@H]1CCN(c2nccc(-c3cnn4ncccc34)n2)C1 — remaining binding (Epidermal growth factor receptor (EGFR, Homo sapiens, UniProt P00533, L858R/T790M); binding; 1 µM): 89%
CNC(=O)[C@@H]1CC[C@@H](n2c(-c3ccc4cnccc4c3)nc3ccc(C(=O)NCc4cccc(C(N)=O)c4)cc32)C1 — remaining binding (EGFR L861Q; binding, competition with immobilised ligand; 1 µM): 100%
Cc1noc([C@H]2C[C@@H](c3ccc(C(F)(F)F)cc3)CN(C(=O)N3CCS(=O)(=O)C3)C2)n1 — remaining binding (EGFR del747-752/P753S; cell-free assay, competition with immobilised ligand; 1 µM): 78%
c1cncc(-c2cccc(Nc3nccc(NC4CCCCC4)n3)c2)c1 — remaining binding (EGFR G719S; binding, competition with immobilised ligand; 10 µM): 68%
CN(CCCC(F)(F)F)c1nccc(-c2cnn3ncccc23)n1 — remaining binding (EGFR L858R; binding; 1 µM): 85%
CCOCCn1cc(C(=O)Nc2ccc(-n3nc(-c4cccnc4)cc3C(F)(F)F)cn2)ccc1=O — remaining binding (EGFR del747-750/T751S; cell-free assay, competition with immobilised ligand; 1 µM): 100%
COc1ccnn2ncc(-c3ccnc(N(C)C)n3)c12 — remaining binding (EGFR; binding; 1 µM): 79%
CNCc1ccccc1-c1csc([C@H](C)Nc2nc(C)nc3cc(OC)c(OC)cc23)c1 — remaining binding (EGFR G719C; cell-free assay, competition with immobilised ligand; 1 µM): 85%
O=C(c1ccc(Nc2ncc(Cl)c(-c3cc4ccccc4s3)n2)cc1)N1CCC(N2CCCC2)CC1 — remaining binding (EGFR G719C; binding, competition with immobilised ligand; 1 µM): 88%
CC(=O)Nc1c(C(C)=O)c(=O)n(C)c2nc(-c3ccc(Cl)cc3Cl)c(-c3ccc(Cl)cc3)cc12 — remaining binding (EGFR del747-750/T751S; cell-free assay, competition with immobilised ligand; 1 µM): 100%
Cc1cnn2ncc(-c3ccnc(N(C)C)n3)c2c1 — remaining binding (EGFR; binding; 1 µM): 75%
O=C(NC[C@@H]1[C@H]2CN(C(=O)OCc3cc(C(F)(F)F)cc(C(F)(F)F)c3)C[C@@H]12)c1ccc2[nH]nnc2c1 — remaining binding (EGFR L858R; cell-free assay, competition with immobilised ligand; 1 µM): 100%
O=C(c1ccc(Nc2nccc(-c3cc4ccccc4s3)n2)cc1)N1CCC(N2CCCC2)CC1 — remaining binding (EGFR T790M; binding, competition with immobilised ligand; 1 µM): 67%
O=C(NCC1CCOCC1)c1n[nH]cc1NC(=O)c1c(F)cccc1F — remaining binding (EGFR del747-752/P753S; binding, competition with immobilised ligand; 1 µM): 100%
O=C(NCCCN1CCOCC1)c1ccc(Nc2ncc(Cl)c(-c3ccc(Cl)s3)n2)cc1 — remaining binding (EGFR del747-750/T751S; binding, competition with immobilised ligand; 1 µM): 100%
COc1cnc(Nc2cccc(S(N)(=O)=O)c2)nc1N1CCN(c2ccccc2)C(=O)C1 — remaining binding (EGFR L861Q; binding, competition with immobilised ligand; 1 µM): 100%
O=C(c1ccc(Nc2ncc(Cl)c(-c3ccc(Cl)s3)n2)cc1)N1CCC(N2CCCC2)CC1 — remaining binding (EGFR L858R; binding, competition with immobilised ligand; 1 µM): 72%
O=C(Nc1c[nH]nc1C(=O)NC1CCNCC1)c1cc(F)cc(F)c1 — remaining binding (EGFR G719S; binding, competition with immobilised ligand; 1 µM): 100%
